pIC50, pKi: −log10 of the molar value. Activity calls are given as the source filed them. The rule behind the calls is not given here.
Columns and labels:
[1] = target: T1, Endoplasmic reticulum aminopeptidase 1 (Homo sapiens, UniProt Q9NZ08); assay: Activation of recombinant human C-terminal His6-tagged ERAP1 expressed in baculovirus infected BTA-TN-5B1-4 insect cells assessed as increase in Vmax/[…] ratio using varying levels of L-pNA as substrate incubated for 1 hr and measured for 5 to 10 mins by […] Michaelis-Menten equation analysis relative to control
T1 sequence (Q9NZ08 whole entry): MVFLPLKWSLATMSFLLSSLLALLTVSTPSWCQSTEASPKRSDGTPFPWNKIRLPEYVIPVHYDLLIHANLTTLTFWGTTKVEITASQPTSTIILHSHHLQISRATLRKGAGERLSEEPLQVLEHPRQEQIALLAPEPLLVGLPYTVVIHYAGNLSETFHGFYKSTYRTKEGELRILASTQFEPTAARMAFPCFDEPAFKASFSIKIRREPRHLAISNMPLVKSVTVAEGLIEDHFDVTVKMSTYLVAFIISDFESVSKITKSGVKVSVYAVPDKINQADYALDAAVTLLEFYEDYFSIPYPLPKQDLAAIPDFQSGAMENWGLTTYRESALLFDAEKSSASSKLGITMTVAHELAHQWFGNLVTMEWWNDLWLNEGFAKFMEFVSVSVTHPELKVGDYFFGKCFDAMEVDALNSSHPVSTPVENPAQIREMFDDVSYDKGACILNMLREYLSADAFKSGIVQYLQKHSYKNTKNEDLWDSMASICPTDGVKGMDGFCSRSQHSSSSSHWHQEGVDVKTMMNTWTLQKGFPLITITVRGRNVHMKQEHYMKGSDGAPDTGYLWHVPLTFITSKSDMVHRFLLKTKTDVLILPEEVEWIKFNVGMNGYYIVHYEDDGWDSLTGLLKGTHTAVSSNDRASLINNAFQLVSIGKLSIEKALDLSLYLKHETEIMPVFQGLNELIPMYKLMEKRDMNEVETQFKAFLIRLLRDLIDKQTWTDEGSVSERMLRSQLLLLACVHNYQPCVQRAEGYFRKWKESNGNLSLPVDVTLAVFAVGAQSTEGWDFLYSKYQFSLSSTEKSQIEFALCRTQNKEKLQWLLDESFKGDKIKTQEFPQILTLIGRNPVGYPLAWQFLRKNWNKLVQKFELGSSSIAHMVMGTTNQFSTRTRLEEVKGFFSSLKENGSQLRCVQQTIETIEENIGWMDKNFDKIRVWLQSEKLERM
Outline: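 ERAP1 initial rates measured under steady-state conditions with the chromogenic substrate leucine p-nitroanilide (L-pNA), allowing a wide substrate range, across several compound concentrations. Rate-versus-substrate curves were fit to an allosteric Michaelis-Menten equation with a Hill coefficient to give V_max and K_half at each compound level. Activity was expressed as V_max/K_half relative to no-compound control.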

[2] = Activation of recombinant human C-terminal His6-tagged ERAP1 allele 3 mutant expressed in baculovirus infected BTA-TN-5B1-4 insect cells using L-AMC as substrate measured after 1 hr by fluorescence assay
[3] = Activation of recombinant human C-terminal His6-tagged ERAP1 allele 2 mutant expressed in baculovirus infected BTA-TN-5B1-4 insect cells using L-AMC as substrate measured after 1 hr by fluorescence assay
[4] = target: T2, Antigen peptide transporter 1/2 (Homo sapiens) (UniProt Q03518+Q03519); assay: (§1) Inhibition of TAP1/2 in human HeLa cells stably expressing H-2 Kb infected with vaccinia virus containing Ub-SIINFEKL epitope assessed as suppression of Ub-SIINFEKL binding to MHC1 H-2 Kb at cell surface by measuring reduction in 25D1 staining at 50 uM measured after 16 to 24 hrs by flow cytometric method; assay type: cell-based
[5] = target: T1, Endoplasmic reticulum aminopeptidase 1; assay: Activation of recombinant human C-terminal His6-tagged ERAP1 expressed in baculovirus infected BTA-TN-5B1-4 insect cells using L-AMC as substrate measured after 1 hr by fluorescence assay
[6] = target: T1, Endoplasmic reticulum aminopeptidase 1; assay: Competitive inhibition of recombinant human C-terminal His6-tagged ERAP1 expressed in baculovirus infected BTA-TN-5B1-4 insect cells using varying levels of LVAFKARKF as substrate measured at 2.5 mins interval for 20 mins by ABTS reagent based horseradish peroxidase-coupled Michaelis-Menten equation analysis
[7] = target: T1, Endoplasmic reticulum aminopeptidase 1; assay: Activation of recombinant human C-terminal His6-tagged ERAP1 expressed in baculovirus infected BTA-TN-5B1-4 insect cells at 10.7 uM using L-AMC as substrate measured after 1 hr by fluorescence assay relative to control
[8] = target: T1, Endoplasmic reticulum aminopeptidase 1; assay: Inhibition of recombinant human C-terminal His6-tagged ERAP1 expressed in baculovirus infected BTA-TN-5B1-4 insect cells using WRCYEKMALK as substrate measured after 10 mins by LC-MS analysis
[9] = Activation of recombinant human C-terminal His6-tagged ERAP1 5-SNP mutant expressed in baculovirus infected BTA-TN-5B1-4 insect cells using L-AMC as substrate measured after 1 hr by fluorescence assay
[10] = target: T1, Endoplasmic reticulum aminopeptidase 1; assay: as §1, with “ERAP1” for “TAP1/2”, “ss-LEQLE-SIINFEKL” for “Ub-SIINFEKL”, “staining” for “staining at 50 uM”; assay type: cell-based
[11] = target: T3, Leucyl-cystinyl aminopeptidase (Mus musculus, UniProt Q8C129); assay: Inhibition of recombinant mouse C-terminal His6-tagged IRAP expressed in baculovirus infected BTA-TN-5B1-4 insect cells using L-AMC as substrate measured after 1 hr by fluorescence assay
T3 sequence (Q8C129 whole entry): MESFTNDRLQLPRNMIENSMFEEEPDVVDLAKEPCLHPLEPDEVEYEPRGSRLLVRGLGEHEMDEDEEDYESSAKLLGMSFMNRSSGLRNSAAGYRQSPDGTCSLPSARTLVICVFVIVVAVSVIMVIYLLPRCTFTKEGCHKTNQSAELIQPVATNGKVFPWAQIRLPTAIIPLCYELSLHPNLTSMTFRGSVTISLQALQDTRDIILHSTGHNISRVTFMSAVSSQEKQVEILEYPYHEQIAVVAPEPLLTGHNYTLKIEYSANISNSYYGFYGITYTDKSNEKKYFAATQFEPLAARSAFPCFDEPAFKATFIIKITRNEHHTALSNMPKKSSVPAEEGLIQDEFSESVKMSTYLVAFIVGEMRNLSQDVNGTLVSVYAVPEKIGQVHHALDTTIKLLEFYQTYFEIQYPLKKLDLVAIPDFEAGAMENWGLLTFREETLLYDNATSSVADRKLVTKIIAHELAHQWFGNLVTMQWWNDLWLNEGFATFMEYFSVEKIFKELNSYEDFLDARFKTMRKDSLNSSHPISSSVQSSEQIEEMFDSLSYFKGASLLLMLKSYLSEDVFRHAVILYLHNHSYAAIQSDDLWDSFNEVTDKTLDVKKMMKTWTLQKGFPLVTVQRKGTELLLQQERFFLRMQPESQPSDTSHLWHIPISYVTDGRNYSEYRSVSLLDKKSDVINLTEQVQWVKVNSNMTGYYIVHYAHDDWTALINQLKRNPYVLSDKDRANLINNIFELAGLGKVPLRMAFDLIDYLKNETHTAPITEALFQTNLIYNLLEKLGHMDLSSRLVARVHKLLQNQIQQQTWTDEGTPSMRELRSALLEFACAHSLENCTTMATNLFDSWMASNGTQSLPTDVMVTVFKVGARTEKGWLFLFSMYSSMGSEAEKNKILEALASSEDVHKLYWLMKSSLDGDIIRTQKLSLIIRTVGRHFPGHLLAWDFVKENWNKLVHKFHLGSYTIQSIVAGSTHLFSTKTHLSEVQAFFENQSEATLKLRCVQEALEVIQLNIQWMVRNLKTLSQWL

[12] = target: T2, Antigen peptide transporter 1/2 (Homo sapiens); assay: Inhibition of TAP1/2 in human HeLa cells stably expressing H-2 Kb infected with vaccinia virus containing Ub-SIINFEKL epitope assessed as suppression of Ub-SIINFEKL binding to MHC1 H-2 Kb at cell surface by measuring reduction in 25D1 staining measured after 16 to 24 hrs by flow cytometric method; assay type: cell-based
[13] = target: T1, Endoplasmic reticulum aminopeptidase 1; assay: Inhibition of recombinant human C-terminal His6-tagged ERAP1 expressed in baculovirus infected BTA-TN-5B1-4 insect cells using L-AMC as substrate measured after 1 hr by fluorescence assay
[14] = target: T1, Endoplasmic reticulum aminopeptidase 1; assay: Competitive inhibition of recombinant human C-terminal His6-tagged ERAP1 expressed in baculovirus infected BTA-TN-5B1-4 insect cells using varying levels of L-pNA as substrate incubated for 1 hr and measured for 5 to 10 mins by […] Michaelis-Menten equation analysis

COc1ccc(C(=O)O)cc1S(=O)(=O)Nc1cc(C(F)(F)F)ccc1N1CCCCC1
fold change (FC) [1]: < 1.8
AC50 [2]: 3.1 µM
AC50 [3]: 0.88 µM
inhibition [4]: inactive
AC50 [5]: 4.1 µM
pKi [6]: 5.42
Activity [7]: > 40%
pIC50 [8]: 5.28
AC50 [9]: 2.7 µM
pIC50 [10]: 6.00
inhibition (INH) ([11]; mouse, 1 h): Not Active

COc1ccc(C(=O)O)cc1S(=O)(=O)Nc1cc(C(F)(F)F)ccc1N1CCN(C)CC1
pIC50 [11]: < 3.70

COC(=O)c1ccc(OC)c(S(=O)(=O)Nc2cc(C(F)(F)F)ccc2N2CCCCC2)c1
inhibition [12]: Active
pIC50 [11]: < 3.70

N=C(NCCc1c[nH]c2ccccc12)NS(=O)(=O)c1cc(F)ccc1F
inhibition [4]: Active
pIC50 [13]: 5.04
pKi [14]: 4.29

O=C(O)c1ccc(Br)c(S(=O)(=O)Nc2cc(C(F)(F)F)ccc2N2CCCCC2)c1
pIC50 [11]: < 3.70

COc1ccc(C(=O)O)cc1S(=O)(=O)Nc1cc(C)ccc1N1CCCCC1
pIC50 [11]: < 3.70

O=C(O)c1ccc(Cl)c(S(=O)(=O)Nc2cc(C(F)(F)F)ccc2N2CCCCC2)c1
pIC50 [11]: < 3.70

COc1ccc(C(=O)O)cc1S(=O)(=O)Nc1ccccc1N1CCCCC1
pIC50 [11]: < 3.70

COc1ccc(C(=O)O)cc1S(=O)(=O)Nc1cc(F)ccc1N1CCCCC1
pIC50 [11]: < 3.70

CC(C)C[C@H](N)CS
inhibition [4]: inactive

O=C(O)c1cccc(S(=O)(=O)Nc2cc(C(F)(F)F)ccc2N2CCCCC2)c1
pIC50 [11]: < 3.70
